Starred links: 1 amine or outer side, 2 acyl side, 3 side chain; linkers in the order of their positions; H or OH if unused. Positions of bridges follow the written chain, without caps; N, C: chain ends. Non-standard residues stand in square brackets, D forms with d. Residues, ends and D or L forms follow the SMILES beside them. ξ: configuration not given here. X7 = O=C([C@H](Cc1ccc(Cc2ccccc2)cc1)N[*:1])[*:2]; X4 = O=C([C@H](CC1CCC(C2CCCCC2)CC1)N[*:1])[*:2]; Oic(3aξ,7aξ) = O=C(O)[C@@H]1CC2CCCCC2N1; X3 = O=C([C@H]1CC2CCCCC2N1[*:1])[*:2]; Pip = O=C(O)[C@@H]1CCCCN1; Nle = CCCC[C@H](N)C(=O)O
What was measured:
[1] = target: T1, Melanocortin receptor 5 (Homo sapiens, UniProt P33032); assay: Agonist activity at human MC5R expressed in CHO cells assessed as cAMP accumulation; type: functional, cell-based
[2] = target: T2, Melanocyte-stimulating hormone receptor (Homo sapiens, UniProt Q01726); assay: Displacement of [125I]NDPalphaMSH from human cloned melanocortin receptor 1b expressed in CHO cells; type: cell-based
Target sequence in this assay (Q01726 whole entry): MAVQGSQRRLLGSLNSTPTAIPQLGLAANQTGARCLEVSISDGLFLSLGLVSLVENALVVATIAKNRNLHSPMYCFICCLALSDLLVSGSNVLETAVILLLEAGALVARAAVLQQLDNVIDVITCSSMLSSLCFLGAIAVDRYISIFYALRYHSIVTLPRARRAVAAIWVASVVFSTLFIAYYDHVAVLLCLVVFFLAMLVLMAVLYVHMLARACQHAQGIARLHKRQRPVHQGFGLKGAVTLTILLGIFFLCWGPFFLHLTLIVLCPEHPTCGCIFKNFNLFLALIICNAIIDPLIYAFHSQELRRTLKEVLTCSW

[3] = target: T1, Melanocortin receptor 5; assay: Displacement of [125I]NDPalphaMSH from human cloned MC5R expressed in CHO cells; type: cell-based
[4] = target: T3, Melanocortin receptor 3 (Homo sapiens, UniProt P41968); assay: Agonist activity at human MC3R expressed in CHO cells assessed as cAMP accumulation; type: functional, cell-based
How it was run: (§1)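 Dissociated CHO cells were spun 5 min and resuspended in Earle's balanced salt solution with 10 mM HEPES pH 7.5, 5 mM MgCl2, 1 mM glutamine and 1 mg/mL BSA. They were incubated 40 min at room temperature with compound (0.003–5000 nM) plus 0.6 mM IBMX, then lysed with 0.1 M HCl. cAMP was measured by Flashplate cAMP assay.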

[5] = target: T2, Melanocyte-stimulating hormone receptor; assay: Agonist activity at human melanocortin receptor 1b expressed in CHO cells assessed as cAMP accumulation; type: functional, cell-based; how it was run: as §1
Target sequence in this assay (Q01726 whole entry): as above

[6] = target: T3, Melanocortin receptor 3; assay: Displacement of [125I]NDPalphaMSH from human cloned MC3R expressed in CHO cells; type: cell-based
[7] = target: T4, Melanocortin receptor 4 (Homo sapiens, UniProt P32245); assay: Agonist activity at human MC4R expressed in CHO cells assessed as cAMP accumulation at 1 uM relative to [125I]NDPalphaMSH; type: functional, cell-based
[8] = target: T2, Melanocyte-stimulating hormone receptor; assay: Agonist activity at human melanocortin receptor 1b expressed in CHO cells assessed as cAMP accumulation at 1 uM relative to [125I]NDPalphaMSH; type: functional, cell-based
Target sequence in this assay (Q01726 whole entry, looked up): as the sequence (Q01726 whole entry) above

[9] = target: T3, Melanocortin receptor 3; assay: Agonist activity at human MC3R expressed in CHO cells assessed as cAMP accumulation at 1 uM relative to [125I]NDPalphaMSH; type: functional, cell-based
[10] = target: T4, Melanocortin receptor 4; assay: Displacement of [125I]NDPalphaMSH from human cloned MC4R expressed in CHO cells; type: cell-based
[11] = target: T4, Melanocortin receptor 4; assay: Inhibition of human cloned MC4R expressed in CHO cells at 2 uM relative to [125I]NDPalphaMSH; type: cell-based
[12] = species: Homo sapiens; assay: Selectivity for human cloned MC5R over human cloned MC1bR
[13] = target: T3, Melanocortin receptor 3; assay: Agonist activity at human MC3R expressed in CHO cells assessed as cAMP accumulation at 10 uM relative to [125I]NDPalphaMSH; type: functional, cell-based
[14] = target: T4, Melanocortin receptor 4; assay: Agonist activity at human MC4R expressed in CHO cells assessed as cAMP accumulation at 10 uM relative to [125I]NDPalphaMSH; type: functional, cell-based
[15] = target: T2, Melanocyte-stimulating hormone receptor; assay: Agonist activity at human melanocortin receptor 1b expressed in CHO cells assessed as cAMP accumulation relative to [125I]NDPalphaMSH; type: functional, cell-based
Target sequence in this assay (Q01726 whole entry, looked up): as the sequence (Q01726 whole entry) above

[16] = target: Melanocortin receptor (M4 and M5) (Homo sapiens) (UniProt P32245+P33032); assay: Selectivity for human cloned MC5R over human cloned MC4R; type: protein assay
[17] = species: Homo sapiens; assay: Selectivity for human cloned MC5R over human cloned MC3R
[18] = target: T3, Melanocortin receptor 3; assay: Agonist activity at human MC3R expressed in CHO cells assessed as cAMP accumulation at 2 uM relative to [125I]NDPalphaMSH; type: functional, cell-based
[19] = target: T3, Melanocortin receptor 3; assay: Agonist activity at human MC3R expressed in CHO cells assessed as cAMP accumulation at […] relative to [125I]NDPalphaMSH; type: functional, cell-based

T1 sequence (P33032 whole entry): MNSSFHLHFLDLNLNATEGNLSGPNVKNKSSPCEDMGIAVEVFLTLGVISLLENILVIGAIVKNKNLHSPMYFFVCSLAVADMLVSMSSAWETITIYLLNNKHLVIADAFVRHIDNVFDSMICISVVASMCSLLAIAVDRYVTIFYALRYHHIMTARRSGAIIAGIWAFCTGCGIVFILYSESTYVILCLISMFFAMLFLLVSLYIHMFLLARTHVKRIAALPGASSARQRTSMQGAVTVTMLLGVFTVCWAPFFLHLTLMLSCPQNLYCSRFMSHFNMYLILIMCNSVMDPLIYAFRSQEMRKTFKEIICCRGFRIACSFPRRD
T4 sequence (P32245 whole entry): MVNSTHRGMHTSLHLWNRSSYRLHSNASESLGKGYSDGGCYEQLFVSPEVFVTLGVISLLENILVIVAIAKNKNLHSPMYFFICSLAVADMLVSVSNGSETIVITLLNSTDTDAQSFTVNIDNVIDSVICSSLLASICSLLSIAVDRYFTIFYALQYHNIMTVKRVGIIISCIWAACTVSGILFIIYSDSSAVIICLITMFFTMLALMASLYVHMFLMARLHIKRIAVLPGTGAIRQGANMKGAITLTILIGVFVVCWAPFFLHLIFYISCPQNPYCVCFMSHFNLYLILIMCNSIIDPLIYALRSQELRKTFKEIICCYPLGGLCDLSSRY
T3 sequence (P41968 whole entry): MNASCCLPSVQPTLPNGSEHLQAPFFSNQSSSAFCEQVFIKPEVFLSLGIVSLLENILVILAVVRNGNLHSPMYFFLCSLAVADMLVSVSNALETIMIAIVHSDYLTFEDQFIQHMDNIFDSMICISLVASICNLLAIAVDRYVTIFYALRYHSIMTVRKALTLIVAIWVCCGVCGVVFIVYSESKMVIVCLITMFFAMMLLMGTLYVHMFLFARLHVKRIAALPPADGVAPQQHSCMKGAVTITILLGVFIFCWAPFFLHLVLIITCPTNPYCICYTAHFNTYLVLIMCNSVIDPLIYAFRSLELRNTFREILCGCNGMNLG
Chain of Melanocortin receptor (M4 and M5) (Homo sapiens) (P32245 whole entry, looked up): as the sequence (P32245 whole entry) above
Chain of Melanocortin receptor (M4 and M5) (Homo sapiens) (P33032 whole entry, looked up): as the sequence (P33032 whole entry) above

CCCC[C@H](NC(C)=O)C(=O)N[C@H]1CC(=O)NCCCC[C@@H](C(N)=O)NC(=O)[C@H](Cc2c[nH]c3ccccc23)NC(=O)[C@@H]2CCCN2C(=O)[C@@H](Cc2ccc(OCC)cc2)NC(=O)[C@H](Cc2cnc[nH]2)NC1=O
EC50 [1]: 270 nM (agonist) | IC50 [2]: 430 nM (antagonist) | IC50 [3]: 340 nM (antagonist) | EC50 [4]: > 2500 nM | EC50 [5]: 60 nM (agonist) | IC50 [6]: > 10000 nM

CCCC[C@H](NC(C)=O)C(=O)N[C@H]1CC(=O)NCCCC[C@@H](C(N)=O)NC(=O)[C@H](Cc2c[nH]c3ccccc23)NC(=O)[C@@H]2CCCCN2C(=O)[C@H](Cc2ccc(-c3ccccc3)cc2)NC(=O)[C@H](c2ccccc2)NC1=O
Activity ([7]; filed as agonist): 72% | Activity [8]: 16% | Activity [9]: 0%

CCCC[C@H](NC(C)=O)C(=O)N[C@H]1CC(=O)NCCCC[C@@H](C(N)=O)NC(=O)[C@H](Cc2c[nH]c3ccccc23)NC(=O)[C@@H]2CCCCN2C(=O)[C@H](Cc2ccc(-c3ccccc3)cc2)NC(=O)[C@H](C2CCCCC2)NC1=O
Activity ([7]; filed as partial agonist): 43% | Activity [9]: 1%

CCCC[C@H](NC(C)=O)C(=O)N[C@H]1CC(=O)NCCCC[C@@H](C(N)=O)NC(=O)[C@H](Cc2c[nH]c3ccccc23)NC(=O)[C@@H]2CCCCN2C(=O)[C@@H](Cc2ccc(-c3ccccc3)cc2)NC(=O)[C@H](Cc2c[nH]cn2)NC1=O
EC50 [1]: 0.37 nM (agonist) | IC50 [2]: 5.9 nM (antagonist) | IC50 [3]: 0.72 nM (antagonist) | EC50 [4]: 370 nM (agonist) | IC50 [10]: 570 nM (antagonist) | EC50 [5]: 3.3 nM (agonist) | IC50 [6]: 1400 nM (antagonist)

CCCC[C@H](NC(C)=O)C(=O)N[C@H]1CC(=O)NCCCC[C@@H](C(N)=O)NC(=O)[C@H](Cc2c[nH]c3ccccc23)NC(=O)[C@@H]2CCCCN2C(=O)[C@H](CC2CCC(C3CCCCC3)CC2)NC(=O)[C@H]2CC3CCCCC3N2C1=O (stereo partly drawn) (Ac-[Nle]D[X3][X4][Pip]WK-NH2; lactam 2-7)
EC50 ([1]; cho): > 500 nM | Activity ([7]; filed as partial agonist): 39% | IC50 ([2]; cho): 1300 nM (antagonist) | Activity [8]: 13% | inhibition [11]: 25% | IC50 ([3]; cho): 700 nM (antagonist) | EC50 ([4]; cho): > 500 nM | Ratio IC50 [12]: 1.8 | IC50 ([6]; cho): > 1000 nM

CCCC[C@H](NC(C)=O)C(=O)N[C@H]1CC(=O)NCCCC[C@@H](C(N)=O)NC(=O)[C@H](Cc2cc3ccccc3[nH]2)NC(=O)[C@@H]2CCCN2C(=O)[C@@H](Cc2ccccc2)NC(=O)[C@H](Cc2cnc[nH]2)NC1=O
Activity [13]: 2% | Activity [14]: 6%

CCCC[C@H](NC(C)=O)C(=O)N[C@H]1CC(=O)NCCCC[C@@H](C(N)=O)NC(=O)[C@H](Cc2c[nH]c3ccccc23)NC(=O)[C@@H]2CCCCN2C(=O)[C@H](Cc2ccc(-c3ccccc3)cc2)NC(=O)[C@H](C(C)C)NC1=O
Activity ([7]; filed as agonist): 77% | Activity [15]: 33% | Activity [9]: 3% | Ratio IC50 [12]: 670

CCCC[C@H](NC(C)=O)C(=O)N[C@H]1CC(=O)NCCCC[C@@H](C(N)=O)NC(=O)[C@H](Cc2c[nH]c3ccccc23)NC(=O)[C@@H]2CCCCN2C(=O)[C@H](Cc2ccc(Cc3ccccc3)cc2)NC(=O)[C@@H]2CC3CCCCC3N2C1=O (stereo partly drawn) (Ac-[Nle]D[Oic(3aξ,7aξ)][X7][Pip]WK-NH2; lactam 2-7)
Activity [8]: 3% | Activity [9]: 2%

CCCC[C@H](NC(C)=O)C(=O)N[C@H]1CC(=O)NCCCC[C@@H](C(N)=O)NC(=O)[C@H](Cc2c[nH]c3ccccc23)NC(=O)[C@@H]2CCCCN2C(=O)[C@H](Cc2ccc(-c3ccccc3)cc2)NC(=O)[C@@H]2CCCN2C1=O
Activity [7]: 9% | Ratio IC50 [16]: 1060 | Ratio IC50 [12]: 430 | Ratio IC50 [17]: 1800 | Activity [18]: 8%

CCCC[C@H](NC(C)=O)C(=O)N[C@H]1CC(=O)NCCCC[C@@H](C(N)=O)NC(=O)[C@H](Cc2c[nH]c3ccccc23)NC(=O)[C@@H]2CCCN2C(=O)[C@@H](Cc2ccc(Cl)cc2)NC(=O)[C@H](Cc2c[nH]cn2)NC1=O
EC50 [1]: 82 nM (agonist) | IC50 [2]: 560 nM (antagonist) | IC50 [3]: 1300 nM (antagonist) | EC50 [4]: > 5000 nM | IC50 [10]: 4500 nM (antagonist) | EC50 [5]: 63 nM (agonist) | IC50 [6]: > 20000 nM

CCCC[C@H](NC(C)=O)C(=O)N[C@H]1CC(=O)NCCCC[C@@H](C(N)=O)NC(=O)[C@H](Cc2c[nH]c3ccccc23)NC(=O)[C@@H]2CCCN2C(=O)[C@H](Cc2ccc(-c3ccccc3)cc2)NC(=O)[C@@H]2CCCN2C1=O
Ratio IC50 [16]: 340 | Activity [19]: 2% | Activity ([14]; filed as partial agonist): 40% | Ratio IC50 [12]: 720 | Ratio IC50 [17]: 217

CCCC[C@H](NC(C)=O)C(=O)N[C@H]1CC(=O)NCCCC[C@@H](C(N)=O)NC(=O)[C@H](Cc2cc3ccccc3[nH]2)NC(=O)[C@@H]2CCCN2C(=O)[C@H](Cc2ccccc2)NC(=O)[C@H](Cc2cnc[nH]2)NC1=O
Activity [13]: 5% | Activity [14]: 7%

CCCC[C@H](NC(C)=O)C(=O)N[C@H]1CC(=O)NCCCC[C@@H](C(N)=O)NC(=O)[C@H](Cc2c[nH]c3ccccc23)NC(=O)[C@@H]2CCCCN2C(=O)[C@@H](Cc2ccc(-c3ccccc3)cc2)NC(=O)[C@@H]2CCCN2C1=O
EC50 [1]: 0.031 nM (agonist) | IC50 [2]: 65 nM (antagonist) | IC50 [3]: 0.15 nM (antagonist) | IC50 [10]: 160 nM (antagonist) | EC50 [5]: 28 nM (agonist) | IC50 [6]: 270 nM (antagonist)

CCCC[C@H](NC(C)=O)C(=O)N[C@H]1CC(=O)NCCCC[C@@H](C(N)=O)NC(=O)[C@H](Cc2c[nH]c3ccccc23)NC(=O)[C@@H]2CCCCN2C(=O)[C@@H](Cc2ccc(-c3ccccc3)cc2)NC(=O)[C@H](C(C)C)NC1=O
EC50 [1]: 0.23 nM (agonist) | IC50 [2]: 4900 nM (antagonist) | IC50 [3]: 7.3 nM (antagonist) | IC50 [10]: 4700 nM (antagonist) | EC50 [5]: 330 nM (agonist) | IC50 [6]: > 10000 nM

CCCC[C@H](NC(C)=O)C(=O)N[C@H]1CC(=O)NCCCC[C@@H](C(N)=O)NC(=O)[C@H](Cc2c[nH]c3ccccc23)NC(=O)[C@@H]2CCCN2C(=O)[C@@H](Cc2ccc(-c3ccccc3)cc2)NC(=O)[C@H](Cc2c[nH]cn2)NC1=O
EC50 [1]: 2.5 nM (agonist) | IC50 [2]: 45 nM (antagonist) | IC50 [3]: 4.1 nM (antagonist) | EC50 [4]: 1400 nM (agonist) | IC50 [10]: 1200 nM (antagonist) | EC50 [5]: 5.3 nM (agonist) | IC50 [6]: 1500 nM

— ChEMBL document CHEMBL1139880, “Potent and selective agonists of human melanocortin receptor 5: cyclic analogues of alpha-melanocyte-stimulating hormone” (J Med Chem, 2007)
